Experimental data as given in publication PMC9774329 (ACS Omega, 2022).

Experiments:
Type in all cases: cell-based, human
HCT-116 cell line = assay: MTT antiproliferative assay on colon cancer cells; details: HCT-116, MTT, 48 h; compared to 3′-O-methyltaxifolin and quercetin
Summary of the method: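 HCT-116 cells were seeded at 20,000 cells/well in DMEM with FBS, L-glutamine, penicillin, streptomycin and selenium chloride at 37 °C in CO2. They were exposed to test compound at 5.0–40 μg/mL for 48 h, with untreated controls. MTT (5.0 mg/mL) was added for 4 h, then DMSO […], and OD was read at 570 nm. Done in triplicate.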

[1] = system: colon (HCT-116) cancer cells; assay: Apoptosis confirmation by DAPI staining; details: HCT-116, 48 h post-treatment
Summary of the method: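 Fixed HCT-116 cells were examined for apoptosis after 48 h compound exposure. Cells were fixed in 4% paraformaldehyde and stained in the dark with DAPI (1.0 μg/mL). Nuclear morphology was assessed by fluorescence confocal scanning microscopy.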

[2] = system: caspase-3 expression in HCT-116 cells; assay: Caspase-3 detection by ELISA in cell lysates; details: HCT-116, 48 h treatment, 40 μg/mL
Summary of the method: (§1)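 HCT-116 cells were seeded at 50,000 cells/well in a CO2 incubator. After 24 h, at 70–80% confluence, cells received test compound at 40 μg/mL for 48 h; untreated cells served as controls. Cells were PBS-washed, detached with 0.35% trypsin and spun at 1000 rpm. Pellets were lysed 60 min and re-spun at 1000 rpm for 15 min. Lysates were assayed with human caspase-3 or caspase-9 ELISA kits, absorbance 620 nm.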

[3] = system: caspase-9 expression in HCT-116 cells; assay: Caspase-9 detection by ELISA in cell lysates; details: HCT-116, 48 h treatment, 40 μg/mL
Summary of the method: as §1

COc1cc(O)c2c(c1)O[C@H](c1ccc(O)c(OC)c1)[C@@H](O)C2=O [Compound 1, 7,3′-Di-O-methyltaxifolin]
reduction in the numbers of cancer cells (HCT-116 cell line): significant reductions
apoptosis induction (chromatin condensation, nuclear shrinkage) by DAPI staining [1]: induced apoptosis
caspase-3 expression (ELISA, optical density) [2]: increase
caspase-9 expression (ELISA, optical density) [3]: increase

COc1cc([C@H]2Oc3cc(O)cc(O)c3C(=O)[C@@H]2O)ccc1O [Compound 2, 3′-O-Methyltaxifolin]
apoptosis induction (chromatin condensation, nuclear shrinkage) by DAPI staining [1]: induced apoptosis
caspase-3 expression (ELISA, optical density) [2]: increase
caspase-9 expression (ELISA, optical density) [3]: increase

COc1cc(O)c2c(c1)O[C@H](c1ccc(O)c(O)c1)[C@@H](O)C2=O [Compound 3, 7-O-Methyltaxifolin]
reduction in the numbers of cancer cells (HCT-116 cell line): significant reductions
apoptosis induction (chromatin condensation, nuclear shrinkage) by DAPI staining [1]: induced apoptosis
caspase-3 expression (ELISA, optical density) [2]: increase
caspase-9 expression (ELISA, optical density) [3]: increase

O=C1c2c(O)cc(O)cc2OC(c2ccc(O)c(O)c2)C1O (stereo not shown) [Compound 4, Dihydroquercetin (taxifolin)]
reduction in the numbers of cancer cells (HCT-116 cell line): significant reductions
apoptosis induction (chromatin condensation, nuclear shrinkage) by DAPI staining [1]: induced apoptosis
caspase-3 expression (ELISA, optical density) [2]: increase
caspase-9 expression (ELISA, optical density) [3]: increase

COc1c(-c2ccc(O)c(O)c2)oc2cc(O)cc(O)c2c1=O [Compound 5, 3-O-Methylquercetin]
reduction in the numbers of cancer cells (HCT-116 cell line): significant reductions
apoptosis induction (chromatin condensation, nuclear shrinkage) by DAPI staining [1]: induced apoptosis
caspase-3 expression (ELISA, optical density) [2]: increase
caspase-9 expression (ELISA, optical density) [3]: increase

O=c1c(O)c(-c2ccc(O)c(O)c2)oc2cc(O)cc(O)c12 [Compound 6, Quercetin]
apoptosis induction (chromatin condensation, nuclear shrinkage) by DAPI staining [1]: induced apoptosis
caspase-3 expression (ELISA, optical density) [2]: increase
caspase-9 expression (ELISA, optical density) [3]: increase
